Data published in PMC9290681 (British Journal of Pharmacology, 2020).

Columns and labels:
TRPM3α2 = TRPM3α2 (Mus musculus, UniProt J9SQF3); test: Whole-cell patch clamp, HEK293T cells expressing TRPM3α2; type: cell-based, murine; details: for block of CIM0216-induced currents: isosakuranetin 5 μM, diclofenac 100 μM, primidone 25 μM
TRPM3α1 Δ6b = TRPM3α1 Δ6b (Mus musculus, UniProt J9SQF3, DEL1071-1076); test: Whole-cell patch clamp, deletion mutant TRPM3α1 Δ6b; type: cell-based; details: for block of clotrimazole-activated currents: Clt 10 μM, isosakuranetin 5 μM, diclofenac 100 μM, primidone 25 μM
TRPM3α1 Δ3d = test: Whole-cell patch clamp, deletion mutant TRPM3α1 Δ3d; type: cell-based, mouse; details: for block of clotrimazole-activated currents: isosakuranetin 5 μM, diclofenac 100 μM, primidone 25 μM
TRPM3α1 [1] = biological target: T1, TRPM3α1 (Mus musculus, UniProt J9SQF3); test: Whole-cell patch clamp, HEK293T cells expressing TRPM3α1; type: cell-based; details: for block of CIM0216-induced currents: CIM0216 1 μM, isosakuranetin 5 μM; for block of CIM0216-induced currents / block of clotrimazole-induced currents: diclofenac 100 μM, primidone 25 μM; for block of CIM0216-induced currents / block of clotrimazole-induced currents / whole-cell current increase: ±80 mV; for block of clotrimazole-induced currents: Clt 10 μM; for whole-cell current increase: Nif 50 μM
[2] = biological target: TRPM3α2_D1064_A_P1065 (TRPM3α2 +1) (Mus musculus, UniProt J9SQF3, INS1087A); test: Whole-cell patch clamp, insertion mutant TRPM3α2 +1; type: cell-based; details: for block of clotrimazole-evoked currents / block of pregnenolone sulphate-induced currents: isosakuranetin 5 μM, diclofenac 100 μM, primidone 25 μM
TRPM3α1 [3] = biological target: T1, TRPM3α1; test: Calcium microfluorimetry, HEK293T cells transiently transfected with TRPM3α1; type: cell-based; details: for intracellular calcium response: PS 40 μM, Nif 50 μM, Clt 10 μM, CIM0216 1 μM, Fura-2; for calcium signal at high agonist concentrations: PS 50, 100 and 200 μM, Nif 100 and 200 μM
TRPM3α1 Δ3c = test: Whole-cell patch clamp, deletion mutant TRPM3α1 Δ3c; type: cell-based, mouse; details: n=5
TRPM3α1 Δ3a = test: Whole-cell patch clamp, deletion mutant TRPM3α1 Δ3a; type: cell-based, mouse; details: n=5
TRPM3α1 Δ3b = test: Whole-cell patch clamp, deletion mutant TRPM3α1 Δ3b; type: cell-based, mouse; details: n=5
[4] = biological target: TRPM3α2 D1064_AA_P1065 (TRPM3α2 +2) (Mus musculus, UniProt J9SQF3, INS1087AA); test: Whole-cell patch clamp, insertion mutant TRPM3α2 +2; type: cell-based; details: PS 40 μM, n=4
TRPM3α1 A1077P (α1 A‐P) = TRPM3α1 A1077P (α1 A‐P) (Mus musculus, UniProt J9SQF3, A1077P); test: Whole-cell patch clamp, mutant TRPM3α1 A1077P; type: cell-based; details: PS 40 μM, n=6
[5] = tested on: short pore loop TRPM3α variants (α2–α6); type: cell-based, mouse; details: PS 40 μM, Nif 50 μM; all isoforms α2–α6
Summary of the method: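 HEK293T cells transiently transfected 48 h before imaging were loaded with Fura-2 AM for 20 min at 37°C. Ratios at 340/380 nm excitation were converted to absolute calcium by Grynkiewicz calibration. Response was taken as maximum minus basal during the stimulus. Only cells responding to a final ionomycin challenge were counted. At least three independent coverslips were used.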

TRPM3α2 +5 = TRPM3α2 +5 (Mus musculus, UniProt J9SQF3, INS1087AAAAA); test: Whole-cell patch clamp, insertion mutant TRPM3α2 +5; type: cell-based; details: PS 40 μM, n=4
[6] = biological target: T2, short pore loop TRPM3α isoforms (α2–α6) (Mus musculus, UniProt J9SQF3); test: Whole-cell patch clamp, HEK293T cells expressing short pore loop TRPM3α isoforms; type: cell-based; details: PS 40 μM, Clt 10 μM; ±80 mV
T2 sequence (J9SQF3 852-1200 limits assumed): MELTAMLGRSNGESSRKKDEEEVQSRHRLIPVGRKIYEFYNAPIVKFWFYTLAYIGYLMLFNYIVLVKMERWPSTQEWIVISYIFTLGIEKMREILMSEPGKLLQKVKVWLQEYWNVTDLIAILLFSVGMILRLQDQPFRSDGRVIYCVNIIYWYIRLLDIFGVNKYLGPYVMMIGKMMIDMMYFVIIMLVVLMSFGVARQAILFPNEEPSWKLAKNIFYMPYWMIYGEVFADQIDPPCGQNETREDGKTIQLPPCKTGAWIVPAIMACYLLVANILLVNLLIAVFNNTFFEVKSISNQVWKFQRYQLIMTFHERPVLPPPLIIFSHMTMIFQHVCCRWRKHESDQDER

TRPM3α1 Δ6a = TRPM3α1 Δ6a (Mus musculus, UniProt J9SQF3, DEL1065-1070); test: Whole-cell patch clamp, deletion mutant TRPM3α1 Δ6a; type: cell-based; details: PS 40 μM, n=4
TRPM3α1 Δ12 = TRPM3α1 Δ12 (Mus musculus, UniProt J9SQF3, DEL1065-1076); test: Whole-cell patch clamp, deletion mutant TRPM3α1 Δ12; type: cell-based; details: PS 40 μM, n=6
[7] = biological target: TRPM3α1 and TRPM3α2 co-expressed (Mus musculus, UniProt J9SQF3); test: Calcium microfluorimetry, HEK293 cells co-transfected with TRPM3α1 and TRPM3α2; type: cell-based; details: PS 40 μM, Clt 10 μM; TRPM3α2 cDNA 0.5 μg with TRPM3α1 cDNA 0, 1.5 and 3 μg
TRPM3α2 +3 = TRPM3α2 +3 (Mus musculus, UniProt J9SQF3, INS1087AAA); test: Whole-cell patch clamp, insertion mutant TRPM3α2 +3; type: cell-based; details: PS 40 μM, n=5
TRPM3α2 +4 = TRPM3α2 +4 (Mus musculus, UniProt J9SQF3, INS1087AAAA); test: Whole-cell patch clamp, insertion mutant TRPM3α2 +4; type: cell-based; details: PS 40 μM, n=6

## O=C(O)Cc1ccccc1Nc1c(Cl)cccc1Cl [diclofenac, Diclofenac]
TRPM3α2; CIM0216 1 μM, ±80 mV
  block of CIM0216-induced currents: full block
TRPM3α1 Δ6b
  block of clotrimazole-activated currents: only a partial block
TRPM3α1 Δ3d; Clt 10 μM
  block of clotrimazole-activated currents: only a partial block
TRPM3α1 [1]
  block of CIM0216-induced currents: full block
  block of clotrimazole-induced currents: only partially blocked
[2]
  block of clotrimazole-evoked currents: ineffective
  block of pregnenolone sulphate-induced currents: fully block

## Cc1cc(NC(=O)C(c2ccccc2)N2CCCc3ccccc32)no1 (stereo not drawn) [CIM0216]
TRPM3α2; CIM0216 1 μM, ±80 mV
  whole-cell current increase: robust increase in both inward and outward currents
TRPM3α1 [1]; read-out: EC50 of current activation, CIM0216, outwardly rectifying currents
  EC50: 570 ± 50 nM
TRPM3α1 [3]
  intracellular calcium response: sizable increases in intracellular calcium

## Clc1ccccc1C(c1ccccc1)(c1ccccc1)n1ccnc1 [clotrimazole, Clotrimazole]
TRPM3α1 Δ3c; Clt 10 μM, +80 mV
  Clt +80 mV ΔI density: 242.5 ± 17.2 pA/pF
TRPM3α1 Δ3c; Clt 10 μM, −80 mV
  Clt −80 mV ΔI density: −225.3 ± 13.8 pA/pF
TRPM3α1 Δ3d; Clt 10 μM, +80 mV, n=5
  Clt +80 mV ΔI density: 269.2 ± 55.2 pA/pF
TRPM3α1 Δ3d; Clt 10 μM, −80 mV, n=5
  Clt −80 mV ΔI density: −259.7 ± 53.1 pA/pF
TRPM3α1 Δ3a; Clt 10 μM, +80 mV
  Clt +80 mV ΔI density: 430.6 ± 74.8 pA/pF
TRPM3α1 Δ3a; Clt 10 μM, −80 mV
  Clt −80 mV ΔI density: −355.3 ± 55.5 pA/pF
TRPM3α1 Δ3b; Clt 10 μM, +80 mV
  Clt +80 mV ΔI density: 149.2 ± 21.2 pA/pF
TRPM3α1 Δ3b; Clt 10 μM, −80 mV
  Clt −80 mV ΔI density: −122.8 ± 13.9 pA/pF

## CC(=O)[C@H]1CC[C@H]2[C@@H]3CC=C4C[C@@H](OS(=O)(=O)[O-])CC[C@]4(C)[C@H]3CC[C@]12C.[Na+] [pregnenolone sulphate, Pregnenolone sulphate sodium salt]
[4]; +80 mV
  PS +80 mV ΔI density: 1.2 ± 0.6 pA/pF
[4]; −80 mV
  PS −80 mV ΔI density: −0.1 ± 0.2 pA/pF
TRPM3α1 Δ3c; PS 40 μM, +80 mV
  PS +80 mV ΔI density: −0.1 ± 0.1 pA/pF
TRPM3α1 Δ3c; PS 40 μM, −80 mV
  PS −80 mV ΔI density: 0.2 ± 0.1 pA/pF
TRPM3α2; PS 40 μM, +80 mV, n=11
  PS +80 mV ΔI density: 38.1 ± 12.9 pA/pF
TRPM3α2; PS 40 μM, −80 mV, n=11
  PS −80 mV ΔI density: −1.9 ± 0.5 pA/pF
TRPM3α1 A1077P (α1 A‐P); +80 mV
  PS +80 mV ΔI density: −0.4 ± 0.6 pA/pF
TRPM3α1 A1077P (α1 A‐P); −80 mV
  PS −80 mV ΔI density: −0.1 ± 0.3 pA/pF
[5]
  intracellular calcium response: robust calcium responses
TRPM3α2 +5; +80 mV
  PS +80 mV ΔI density: 1.2 ± 0.6 pA/pF
TRPM3α2 +5; −80 mV
  PS −80 mV ΔI density: −0.1 ± 0.1 pA/pF
TRPM3α1 Δ6b; PS 40 μM, +80 mV, n=5
  PS +80 mV ΔI density: 0.3 ± 0.1 pA/pF
TRPM3α1 Δ6b; PS 40 μM, −80 mV, n=5
  PS −80 mV ΔI density: −0.2 ± 0.02 pA/pF
[6]
  whole-cell current increase: robust current increases
TRPM3α1 Δ3d; PS 40 μM, +80 mV, n=5
  PS +80 mV ΔI density: 0.04 ± 0.3 pA/pF
TRPM3α1 Δ3d; PS 40 μM, −80 mV, n=5
  PS −80 mV ΔI density: 0.01 ± 0.04 pA/pF
TRPM3α1 Δ3a; PS 40 μM, +80 mV
  PS +80 mV ΔI density: 0.01 ± 0.2 pA/pF
TRPM3α1 Δ3a; PS 40 μM, −80 mV
  PS −80 mV ΔI density: 0.3 ± 0.3 pA/pF
TRPM3α1 Δ3b; PS 40 μM, +80 mV
  PS +80 mV ΔI density: −0.5 ± 0.4 pA/pF
TRPM3α1 Δ3b; PS 40 μM, −80 mV
  PS −80 mV ΔI density: 0.1 ± 0.04 pA/pF
TRPM3α1 Δ6a; +80 mV
  PS +80 mV ΔI density: 0.25 ± 0.2 pA/pF
TRPM3α1 Δ6a; −80 mV
  PS −80 mV ΔI density: −0.05 ± 0.3 pA/pF
TRPM3α1 [1]; PS 40 μM on Clt 10 μM currents, at +80 mV
  inhibition of clotrimazole-activated currents by co-application: 10.5 ± 5.1%
TRPM3α1 [1]; PS 40 μM
  whole-cell current increase: did not evoke any increase in current amplitude
TRPM3α1 [1]; PS 40 μM, +80 mV, n=5
  PS +80 mV ΔI density: −1.0 ± 0.85 pA/pF
TRPM3α1 [1]; PS 40 μM, −80 mV, n=5
  PS −80 mV ΔI density: 0.2 ± 0.1 pA/pF
TRPM3α1 Δ12; +80 mV
  PS +80 mV ΔI density: 35.6 ± 13.9 pA/pF
TRPM3α1 Δ12; −80 mV
  PS −80 mV ΔI density: −3.8 ± 1.7 pA/pF
[7]
  calcium increase in co-expressing cells versus TRPM3α2 alone: significantly reduced
TRPM3α2 +3; +80 mV
  PS +80 mV ΔI density: 7.8 ± 2.0 pA/pF
TRPM3α2 +3; −80 mV
  PS −80 mV ΔI density: −1.3 ± 0.4 pA/pF
[2]; PS 40 μM, +80 mV, n=4
  PS +80 mV ΔI density: 45.2 ± 18.6 pA/pF
[2]; PS 40 μM, −80 mV, n=4
  PS −80 mV ΔI density: −2.2 ± 0.6 pA/pF
TRPM3α1 [3]
  intracellular calcium response: did not induce any detectable calcium rise
  calcium signal at high agonist concentrations: did not induce any detectable calcium signal
TRPM3α2 +4; +80 mV
  PS +80 mV ΔI density: 1.1 ± 0.4 pA/pF
TRPM3α2 +4; −80 mV
  PS −80 mV ΔI density: −0.3 ± 0.2 pA/pF

## CCC1(c2ccccc2)C(=O)NCNC1=O [primidone, Primidone]
TRPM3α2; CIM0216 1 μM, ±80 mV
  block of CIM0216-induced currents: full block
TRPM3α1 Δ6b
  block of clotrimazole-activated currents: only a partial block
TRPM3α1 Δ3d; Clt 10 μM
  block of clotrimazole-activated currents: only a partial block
TRPM3α1 [1]
  block of CIM0216-induced currents: full block
  block of clotrimazole-induced currents: only partially blocked
[2]
  block of clotrimazole-evoked currents: ineffective
  block of pregnenolone sulphate-induced currents: fully block

## COC(=O)C1=C(C)NC(C)=C(C(=O)OC)C1c1ccccc1[N+](=O)[O-] [nifedipine, Nifedipine]
[5]
  intracellular calcium response: robust calcium responses
TRPM3α1 [1]; PS 40 μM
  whole-cell current increase: without effect
TRPM3α1 [3]
  intracellular calcium response: did not induce any detectable calcium rise
  calcium signal at high agonist concentrations: did not induce any detectable calcium signal
